Assay outcomes (PubChem)
Rows were chosen to be rich in hits. Some 3.7% of all compounds tested hit in one or more screens of this group.
Kir21 block: Kir2.1 (mouse) channel inhibition | P35561 | HEK293-Kir2.1, FluxOR thallium flux fluorescence; stronger effect = lower value | B-score at 10 µM | hit rate 0.85% among 310,000 | AID 1672;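 active means fluorescence ratio B-score at or below minus 3 SD of library scores, with starting-brightness B-score within 2 SD, cut at about -4.2 in these data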;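 further: channel flux triggered by added potassium and thallium sulfate stimulus; B-score of peak minus minimum fluorescence over baseline after thallium stimulus; more negative B-score means stronger Kir2.1 block with less thallium influx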
KCNQ1 act: potentiates or activates the human KCNQ1 potassium channel; hit rate 0.35% among 310,000; CHO-K1 KCNQ1, thallium flux FluxOR fluorescence; stronger effect = higher value; P51787; AID 2648; B-score at 10 µM;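 active means fluorescence ratio B-score, a plate-corrected score, at least three library SD, with initial intensity B-score within 5 SD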
Target sequence (P51787 whole entry, looked up): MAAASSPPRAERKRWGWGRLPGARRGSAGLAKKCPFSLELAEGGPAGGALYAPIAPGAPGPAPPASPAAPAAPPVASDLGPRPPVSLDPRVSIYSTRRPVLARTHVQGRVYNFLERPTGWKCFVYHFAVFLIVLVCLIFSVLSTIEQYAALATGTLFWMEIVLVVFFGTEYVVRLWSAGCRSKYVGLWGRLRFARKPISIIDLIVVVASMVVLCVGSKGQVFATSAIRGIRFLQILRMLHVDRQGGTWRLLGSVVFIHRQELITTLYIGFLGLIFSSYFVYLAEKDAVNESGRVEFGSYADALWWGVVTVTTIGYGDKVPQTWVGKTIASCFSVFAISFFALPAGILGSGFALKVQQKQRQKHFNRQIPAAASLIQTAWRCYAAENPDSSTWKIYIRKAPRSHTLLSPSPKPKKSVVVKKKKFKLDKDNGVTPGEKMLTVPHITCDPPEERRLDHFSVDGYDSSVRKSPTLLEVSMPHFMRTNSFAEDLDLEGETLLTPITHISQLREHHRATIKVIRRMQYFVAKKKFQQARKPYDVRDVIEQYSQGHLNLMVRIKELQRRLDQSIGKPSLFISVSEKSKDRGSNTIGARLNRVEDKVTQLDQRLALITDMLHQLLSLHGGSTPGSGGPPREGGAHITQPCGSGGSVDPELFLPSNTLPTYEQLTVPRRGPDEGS
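Doses: Single concentration per compound, DMSO matched to controls | Test system: KCNQ1-transfected CHO-K1 cells | Timing: 90 min dye loading and 20 min compound exposure, both at room temperature | Measured by: Kinetic FluxOR thallium fluorescence, 10-s 1-Hz baseline, 110-s post-stimulus read | Medium: Assay buffer with matched DMSO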
KCNK3 inh: human KCNK3 channel inhibition, primary screen; O14649; CHO-KCNK3 thallium flux, FluxOR fluorescence; stronger effect = lower value; B-score at 10 µM; hit rate 0.84% among 340,000; AID 602410;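 active means B-score under library mean minus 4 SD, starting fluorescence ratio at most library mean plus 5 SD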;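 further: more negative B-score means stronger inhibition of thallium flux through KCNK3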
hERG rescue: shields human hERG channel from block by proarrhythmic agents. Q12809. CHO-hERG, FluxOR thallium flux, dofetilide IC70 present. activation (rescue from dofetilide block), less the hit threshold, % at 10 µM. hit rate 0.51% among 310,000. AID 1511;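 active means activation above the mean of controls blocked by dofetilide plus 5 SD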;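 further: thallium influx through hERG after potassium depolarization seen as dye fluorescence rise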
KCNQ1 block: inhibitors of human KCNQ1 potassium channel; P51787; CHO-K1 KCNQ1, FluxOR thallium flux fluorescence; stronger effect = higher value; B-score at 10 µM; hit rate 1.3% among 310,000; AID 2642;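 active means compounds whose thallium flux B-score, printed positive for inhibition, exceeds three library SD while starting fluorescence stays within three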;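 further: channel opened by potassium depolarization with thallium stimulus after 20 min compound exposure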
KCNK9 inh: blocks the human KCNK9 two-pore domain potassium channel; Q9NPC2; HEK293 KCNK9, FluxOR thallium flux fluorescence; stronger effect = lower value; B-score at 10 µM; hit rate 1.2% among 310,000;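 active means ratio B-score over 3 SD below the library mean, with starting fluorescence within 5 SD of its mean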;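 further: negative B-score means less thallium flux so channel inhibition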
KCNK9 inh conf: human KCNK9 inhibitor confirmation; shares compounds with KCNK9 inh; HEK293 KCNK9 cells, FluxOR thallium flux fluorescence; inhibition, % at 10 µM; hit rate 43% among 4,900;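 active means thallium signal inhibited by more than 5 SD of the compound-free buffer control wells, on both duplicate plates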;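 further: 0% = assay buffer control wells without compound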
Kir2-1 spec: selectivity of KCNK9 modulators against mouse Kir2.1; shares compounds with KCNK9 inh; Kir2.1 cells, FluxOR thallium flux fluorescence; inhibition, % at 10 µM; hit rate 4% among 4,900; AID 492993;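 active means thallium signal drop more than 5 SD beyond the mean of the no-compound control wells, seen in both duplicate plates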;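 further: signal is fluorescence rise after thallium addition divided by baseline fluorescence; plate controls were assay buffer only for no effect and full block by chlorpromazine control for full effect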
KCNK9 uninduced: second check of KCNK9 modulator effects in non-induced HEK293 cells; shares compounds with KCNK9 inh; FluxOR thallium flux; inhibition, % at 10 µM; hit rate 40% among 4,900; AID 492997;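 active means thallium signal drop beyond 5 SD of the untreated control mean, on both duplicate plates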;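 further: plate controls were buffer only IC0 wells for no effect and SID17386958 at its maximal inhibitory level for full effect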
An asterisk follows results filed as active; i = inactive; . = no result given.

SMILES	Kir21 block	KCNQ1 act	KCNK3 inh	hERG rescue	KCNQ1 block	KCNK9 inh	KCNK9 inh conf	Kir2-1 spec	KCNK9 uninduced
O=C(c1ccccc1)c1ccc(OCCCCN2CCCCC2)cc1	-0.36	i	i	0	i	i	.	.	.
Cc1ccc(NC(=O)CN2CCc3cc4c(cc3C2)OCCCO4)cc1	0.36	i	i	-8	i	i	.	.	.
Cc1nn(-c2ccccc2)c(N2CCCC2)c1/C=N/NC(=S)Nc1cc(C(F)(F)F)ccc1Cl	1.6	i	i	-11	i	i	.	.	.
Cc1ccc(-c2noc(CSc3nnc(Cc4ccccc4)n3-c3cccc(C)c3)n2)cc1	-0.48	i	i	-14	i	-9.9*	i	i	30%*
Cc1cc(C(C)(C)C)cc(C)c1Cn1c2[n+](c3ccc(C(F)(F)F)cc31)CCCCC2	-7.2*	i	i	-26	6*	-11*	71%*	i	i
CCc1ccc(C(=O)c2cnc3ccc(OC)cc3c2N2CCN(CC)CC2)cc1	-1	i	i	-13	i	i	i	i	i
COCCN(CCOc1cc(C)cc(C)c1)Cc1ccc(Cl)cc1	-1.9	i	i	-9	i	i	i	i	i
Cc1sc2nc(SCC(=O)NCCCO)n(-c3ccccc3)c(=O)c2c1C	0.17	i	i	-8	i	i	.	.	.
N#Cc1cccc(N=c2ssnc2Cl)c1	-2	i	i	5.2*	i	i	i	i	i
N#CC1(NC(=O)CN2C(=O)NC3(CCCCCC3)C2=O)CCCCC1	.	.	i	.	.	.	.	.	.
S=C(NCCc1ccccc1)N/N=C/c1ccccc1Cl	-1.4	i	i	-4	i	i	i	i	i
CCOc1cc(CNc2ccc(Br)cc2)cc(Br)c1OCC(=O)NC(C)(C)C	-0.15	i	i	2	i	-9.2*	47%*	i	40%*
CCOC(=O)C1CCN(C(=O)CCNC(=O)c2cc(OC)c(OC)c(OC)c2)CC1	2.3	i	i	-6	i	i	.	.	.
O=C(Nc1cscc1S(=O)(=O)c1ccccc1)c1ccccc1Cl	-1.8	i	i	-3	i	-8.6*	41%*	i	34%*
O=C(NCc1ccccc1)C1=C[C@H](c2ccc3c(c2)OCO3)C[C@H](OCCCCO)O1	0	i	i	-9	i	i	i	i	i
COc1ccccc1/C=C/C=N\N1CCN(Cc2ccccc2Cl)CC1	1.1	i	i	-13	i	i	i	i	i
COc1cc(-c2nnc(COc3ccc4ccccc4c3)o2)cc(OC)c1OC	0.31	i	i	-10	i	i	i	i	i
COc1ccc(C2CC(c3ccccc3)=NN2C(=O)COC(=O)C2(C)CC2(Cl)Cl)cc1 (stereo unspecified)	1.5	i	i	-10	i	i	i	i	i
CN(C)C(=S)Nc1ccc(S(=O)(=O)N2CCCCC2)cc1	-3.6	i	i	-8	i	i	.	.	.
O=C(Nc1cscc1S(=O)(=O)c1ccc(Cl)cc1)c1ccccc1Cl	-0.71	i	i	-11	i	i	.	.	.
Cc1cc([N+](=O)[O-])cnc1Sc1nccn1C	-0.7	i	i	-4	i	i	.	.	.
COc1cc(CN(C)CC2CCCN(CCc3ccccc3F)C2)cc(Cl)c1OC (stereo unspecified)	-4.9*	i	i	-4	i	i	i	i	i
CCN(CC)CCOC(=O)C(Cc1cccc2ccccc12)CC1CCCO1 (stereo unspecified)	0.79	i	i	-10	i	i	.	.	.
Cc1cc(C)c2c(N)c(C(=O)c3ccc(Cl)c(Cl)c3)sc2n1	0	i	i	-13	i	i	.	.	.
COc1ccccc1-[n+]1c(C)cc(/C=C2\Sc3ccccc3N2C)cc1C	-24	i	i	-46	i	i	.	.	.
SMILES	Kir21 block	KCNQ1 act	KCNK3 inh	hERG rescue	KCNQ1 block	KCNK9 inh	KCNK9 inh conf	Kir2-1 spec	KCNK9 uninduced
O=C(COc1ccc(Cl)cc1)NCCCNC(=O)c1ccncc1	-0.45	i	i	-4	i	i	.	.	.
CN(C)S(=O)(=O)Oc1ccsc1C(=O)Nc1ccc(Cl)cc1	-0.36	i	-11*	-8	i	-11*	33%*	i	40%*
Cc1ccc(Sc2nc(-c3ccccc3)nnc2C(F)(F)F)cc1	1.2	i	i	-11	i	i	i	i	i
Cc1cc(C)cc(C(=O)N(CCc2ccccc2)C2CC3CCC(C2)N3C)c1 (stereo unspecified)	-0.95	i	i	-4	i	i	i	i	i
CCC(=O)N(CCC(c1ccco1)C(C)C)Cc1ccccc1 (stereo unspecified)	-6.1*	i	i	-16	i	-11*	i	i	34%*
COC(=O)CCN(C(=O)c1ccc(Cl)c([N+](=O)[O-])c1)c1ccccn1	-0.67	i	i	-6	i	i	.	.	.
COc1ccc(C(=O)c2cccc(C(=O)c3ccc(OC)c(C)c3)c2)cc1C	-0.08	i	i	-10	i	i	i	i	i
Cc1ccccc1NS(=O)(=O)c1ccc(NC(=O)N2CCCCC2)cc1	-0.91	i	i	-8	i	i	.	.	.
O=C1CC(c2ccc(F)cc2)C(n2cncn2)C(O)=C1C1NCCc2ccccc21 (stereo unspecified)	-0.58	i	i	-2	i	i	.	.	.
CN[C@@H](C)C(=O)NC[C@H]1O[C@@H](n2cnc3c(N)ncnc32)[C@H](O)[C@@H]1O	.	.	i	.	.	.	.	.	.
Cc1ccc(-c2noc(CN(C(=O)C(c3ccccc3)c3ccccc3)C(C)C)n2)cc1	1.6	i	i	-23	i	-12*	40%*	i	33%*
COc1ccc2cc(C(=O)C3CCCN(C(=O)c4cccnc4)C3)ccc2c1 (stereo unspecified)	1.4	i	i	-11	i	i	.	.	.
